# Experimental data pooled from the literature.
# Target: Dual specificity protein kinase CLK2 (CLK2, Homo sapiens, UniProt P49760)
# Method: competition with immobilised ligand
Compound,assay,setting,remaining binding
O=C(Nc1c[nH]nc1C(=O)NC1CCNCC1)c1cc(F)cc(F)c1,binding,1 µM,100%
O=C(c1ccc(Nc2ncc(Cl)c(-c3ccc(Cl)s3)n2)cc1)N1CCC(N2CCCC2)CC1,binding,1 µM,5.2%
Nc1c(C(=O)NCc2ccc(C(=O)NCCCC3CCCCC3)cc2)cnn1-c1ccccc1,cell-free assay,0.1 µM,100%
O=C(NCCCN1CCOCC1)c1ccc(Nc2nccc(-c3cc4ccccc4s3)n2)cc1,binding,1 µM,28%
C[C@H](NC(=O)c1cnc2n1[C@](C)(Cc1ccc(C#N)cc1)C(=O)N2c1cc(Cl)c(F)c(Cl)c1)C(=O)NC1(c2ccccn2)CC1,cell-free assay,1 µM,97%
CCN1CCN(Cc2ccc(C(=O)Nc3ccc(C)c(Oc4ccc5c(c4)CC(=O)N5)c3)cc2C(F)(F)F)CC1,binding,1 µM,100%
COc1ncc2cc3ccccc3nc2c1C#N,cell-free assay,5 µM,76%
Cc1cc(C)c(-n2ccn3nc(-c4cccnc4)cc23)cc1NC(=O)c1cc(C#N)cc(S(F)(F)(F)(F)F)c1,cell-free assay,0.1 µM,91%
COc1cnc(Nc2cccc(S(N)(=O)=O)c2)nc1N1CCN(c2ccccc2)CC1,binding,1 µM,99%
CCOC(=O)c1cc2cc(-c3cc(C(=O)NCc4ccc(C(=O)O)cc4)nn3C)ccc2[nH]1,cell-free assay,0.1 µM,96%
CN(CCCC(F)(F)F)c1nccc(-c2cnn3ncccc23)n1,binding,1 µM,47%
COc1cnc(Nc2cccc(S(N)(=O)=O)c2)nc1N1CCN(c2ccccc2)C(=O)C1,binding,1 µM,76%
O=C(NCCCN1CCOCC1)c1ccc(Nc2ncc(Cl)c(-c3ccc(Cl)s3)n2)cc1,binding,1 µM,5.7%
C[C@@H](c1ccc(-n2cnc3c(N)ncnc32)cc1)N1CCc2nn(C)c(Cc3ccccc3)c2C1=O,binding,0.1 µM,79%
